The list is not random: actives were taken first. Their share in the collection is about 2.8%.
T cell modulator = modulators of CD8 T cell-vesicle binding, primary screen, mouse 2C CD8+ T cells, flow cytometry; 2C CD8+ T cell-vesicle binding; hits give low values; response (vesicle binding), % at 7 µM; actives 0.068% (n = 330,000); AID 2052, 2009;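 active means response, share of CD8 T cells binding vesicles, and their 90th percentile fluorescence all below set limits, cut at about 80% in these data, passing the limit was not always enough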;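 further: values below 100% mean blocked vesicle binding to the CD8+ T cells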
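Also added: QL9-peptide-loaded Drosophila micro-vesicles bearing Ld, ICAM-1 and B7-1; Test system: purified 2C TCR transgenic mouse naive CD8+ T cells; Measured by: cytometric PE anti-B7-1 and Alexa647 anti-CD8 signals after 1% paraformaldehyde fixation; Timing: binding step 1.5 h, 37 °C, antibody labelling 20 min, ice.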
NR3A LBD binder = binders of NR3A ligand-binding domain, primary screen, biophysical, differential scanning fluorimetry, uHTS | NR3A LBD differential scanning fluorimetry, Tm shift; 0% = protein alone, 100% = glycine-bound protein | Glutamate receptor ionotropic, NMDA 3A (GRIN3A) ligand-binding domain | Tm shift relative to glycine control, % at 25 µM | actives 2.5% (n = 340,000) | AID 1259313, 2017;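 active means melting temperature shift of at least 10% of the positive control shift, at one fixed dose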
Rtt109 Vps75 = inhibitors of C. albicans Rtt109/Vps75 HAT, primary screen, biochemical, ThioGlo CoA-SH fluorescence, plate reader; purified Rtt109/Vps75, 4 h; inhibition, % at 34.9 µM; actives 0.16% (n = 330,000); Histone acetyltransferase RTT109 (Candida albicans (strain SC5314 / ATCC MYA-2876)), …;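 active means inhibition of at least 50% in every replicate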
GASC-1 inh = inhibitors of GASC-1 histone demethylase, primary screen, biochemical, fluorescence, DELFIA europium. inhibition, % at 2.35 µM. GST-JMJD2C(1-420) H3K9me3 demethylation. actives 0.069% (n = 330,000);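 active means more than half of a compound's replicate wells show inhibition beyond 50%, single wells judged on their own value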;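 further: signal counts dimethyl H3K9 product captured on neutravidin plate; 0% = median of DMSO wells and 100% = 0.3 times that DMSO median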
Target sequence (Q9H3R0 1-420 limits assumed): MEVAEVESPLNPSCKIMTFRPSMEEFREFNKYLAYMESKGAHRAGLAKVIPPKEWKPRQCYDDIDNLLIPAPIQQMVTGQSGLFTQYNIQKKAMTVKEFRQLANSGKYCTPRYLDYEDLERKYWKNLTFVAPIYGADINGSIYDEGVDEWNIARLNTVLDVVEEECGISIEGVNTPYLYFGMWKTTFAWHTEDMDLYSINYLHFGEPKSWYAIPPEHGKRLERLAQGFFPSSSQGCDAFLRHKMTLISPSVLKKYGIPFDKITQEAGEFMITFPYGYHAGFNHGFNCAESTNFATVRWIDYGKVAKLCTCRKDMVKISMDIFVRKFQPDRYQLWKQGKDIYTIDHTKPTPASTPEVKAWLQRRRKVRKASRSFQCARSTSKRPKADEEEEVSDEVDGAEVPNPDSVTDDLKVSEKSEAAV
Active calls of the source: *; i = inactive; x = no result shown; ! = not active in a repeat.

SMILES	T cell modulator	NR3A LBD binder	Rtt109 Vps75	GASC-1 inh
COc1ccc(S(=O)(=O)N2CCNCC2)cc1	148	-1	3	4
CCCCNC(=O)c1onc(CSc2ccc(OC)cc2)c1C(=O)O	368	12*	11	8
CC(=O)Nc1cccc(C(=O)/C=C/c2ccc(/C=C/C(=O)c3cccc(NC(C)=O)c3)cc2)c1	169	x	x	7
CCOc1ccc(NC(=O)CN(C)C(=O)Cc2c(C)nc3ccccc3c2C)cc1OCC	313	-3	5	4
O=C(CC(Nc1ccccc1Cl)C(=O)O)c1ccccc1 (stereo unspecified)	315	0	0	-7
COc1cc(NC(=O)c2cccc(C)c2)ccc1NC(=O)c1cc2ccccc2o1	217	33*	-6	14
CCOC(=O)c1ccc(NC(=O)CCNS(=O)(=O)c2cc(Br)cnc2N)cc1	450	15*	6	0
CN1C(C(=O)NCc2ccccc2)CC2Cn3c(nc4cc5ccccc5cc43)C21 (stereo unspecified)	157	12*	2	1
COc1ccc(NC(=O)C2CCC(=O)N2C(=O)OCc2ccccc2)cc1 (stereo unspecified)	192	11*	-3	2
COc1ccc(NC(=O)CSC2=C(C#N)C(c3ccco3)C(C(=O)Nc3nc4ccccc4s3)=C(C)N2)cc1 (stereo unspecified)	458	8	-15	3
Cc1c(/C=N/NC(=O)c2ccc(O)cc2)c2ccccn2c1C(=O)c1ccc(F)cc1	302	18*	0	3
CCN1C[C@@H]2[C@@H]3C(=O)N(Cc4ccccc4)C(=O)[C@@H]3[C@](Cc3ccccc3)(C1=O)N2C(=O)c1ccc(C(C)(C)C)cc1	x	1	8	x
Cc1ccc(C(=O)N2CCN(c3ccc(NC(=O)c4cc(C)cc(C)c4)cc3)CC2)cc1	400	13*	-2	127
C=CCOc1ccc(/C=C/C(=O)OCC(=O)N2CCN(S(=O)(=O)c3ccc(C)cc3C)CC2)cc1	x	19*	-2	x
NS(=O)(=O)c1ccc(N/N=C/c2ccc(O)cc2O)c([N+](=O)[O-])c1	91	30*	23	-2
CC[C@@H]1C(c2ccc(F)cc2)=NN(c2ccc(Br)cc2)[C@H]1C(=O)N1CCOC1=O	x	19*	5	x
COc1ccc(NC(=O)c2ccccc2F)cc1Cl	169	30*	4	5
COC(=O)c1cc(S(=O)(=O)Nc2nn(C)c3cccc(F)c23)oc1C	386	-4	11	8
Cc1nc(CC(C)C)cc(C(=O)N2CCCC(CNS(=O)(=O)c3cccs3)C2)n1 (stereo unspecified)	542	-14	60*	10
O=C(CSc1nnc(-c2ccco2)n1-c1ccccc1Cl)Nc1cccc(C(=O)O)c1	256	2	3	37
Cc1ccnc(-n2c(C)cc(/C=N/NC(=O)COc3cccc4cccnc34)c2C)c1	645	0	1	6
COc1ccc(NC2CCCN(C(=O)c3c(C)noc3C)C2)cc1 (stereo unspecified)	281	-1	-2	-17
COC(=O)C1CCN(C(=O)COC(=O)C2CCN(S(=O)(=O)c3ccc(C)c(C)c3)CC2)CC1	352	1	0	1
Cc1ccc(Cl)cc1N1CCN(CC(=O)NC2CCCc3ccccc32)CC1 (stereo unspecified)	240	10*	-12	-6
O=C(Nc1nc2ccc(F)cc2s1)C1=COCCO1	324	-8	10	-339
SMILES	T cell modulator	NR3A LBD binder	Rtt109 Vps75	GASC-1 inh
O=C1C2C3C=CC(O3)C2C(=O)N1N=Cc1cccc2ccccc12 (stereo unspecified)	x	8	-11	x
COc1ccc(/C=C/C(=O)NC(=S)Nc2cc([N+](=O)[O-])ccc2O)cc1OC	177	19*	12	-5
O=C(/C=C/c1ccccc1)Nc1cccc(C(=O)NCCCc2ccccc2)c1	x	27*	-7	x
Cc1cc2nc(C(C)(C)C)cc(N)n2n1	405	0	0	-5
CSc1ncccc1C(=O)OCC(=O)NCCc1ccccc1	182	2	1	1
O=C(Nc1ccc(O)cc1)/C(=C\C=C\c1ccccc1)NC(=O)c1ccccc1	140	27*	13	2
CCCCNc1ccc2c3c(cccc13)C(=O)N(CCCC)C2=O	x	11*	-7	-23
O=C(O)Cn1cc(F)c(=O)[nH]c1=O	424	-4	x	3
O=C(Nc1ccc(F)cc1)Nc1ccc(N2CCCC2)c(S(=O)(=O)Nc2ccccc2Cl)c1	564	34*	-1	1
CSCCC(NC(=O)c1ccccc1Br)C(=O)NNC(=O)c1ccncc1 (stereo unspecified)	223	-1	-8	4
CN(C)c1ccc(/C=C2\SC(=S)N(Nc3ncc(C(F)(F)F)cc3Cl)C2=O)cc1	595	3	-8	3
Cc1ccc(-c2nc3cc(NS(=O)(=O)c4ccc(C)cc4)ccc3o2)cc1	393	12*	1	30
COc1ccc(OC)c(NC(=O)Nc2ccc3[nH]ccc3c2)c1	108	11*	x	3
COc1ccc(OC)c(C(=O)CN2C(=O)C(=O)N(C3CCCC3)C2=O)c1	358	-2	-4	7
Cc1cccc(Oc2coc3cc(O)ccc3c2=O)c1	82	-1	-1	-26
Cc1c(C(=O)Nc2nccs2)sc2nc(-c3cccs3)cc(C(F)(F)F)c12	223	28*	4	-2
CCc1ccc2oc(-c3ccc(NC(C)=O)cc3)nc2c1	420	3	8	-6
CCOC(=O)c1sc(NC(=O)c2ccc(Br)o2)cc1C	212	1	-1	-2
COc1c(CC=C(C)C)cc(C2CC(=O)c3c(O)cc(O)cc3O2)c(CC=C(C)C)c1O (stereo unspecified)	412	22*	x	-1
Cc1c(C(=O)Nc2ccncc2)sc2nc(-c3ccccc3)cn12	991	2	-1	25
O=c1ccc2cc3c([nH]c4ccc(Br)cc43)oc-2c1O	535	x	129*	31
CC(=O)Nc1ccc(S(=O)(=O)NN=Cc2ccc(Cl)c(Cl)c2)cc1	x	-2	5	x
COc1ccc(Nc2ccnc(Nc3ccc(OC)cc3)n2)cc1	399	-19	-2	-2
O=C(Nc1ccc(OCc2ccccc2)cc1)Nc1cccnc1	343	15*	8	-14
Cc1nc2scc(-c3ccccc3)c2c(=O)n1N=C1C=CC(=O)C=C1	x	-1	x	-7
SMILES	T cell modulator	NR3A LBD binder	Rtt109 Vps75	GASC-1 inh
O=c1c2ccccc2oc2ccc(-c3ccc4[nH]ccc4c3)cc12	270	18*	0	-1
COc1ccc(C(=O)NC2CC3CCCC(C2)N3Cc2ccccc2)cc1OC (stereo unspecified)	548	-2	-4	-23
CN(C)CCCN1C(=O)c2cccc3c(Br)ccc(c23)C1=O	107	0	-9	23
O=C1NC(=S)SC1=Cc1cc(Br)ccc1O	x	31*	-4	x
N#Cc1ccc(NC(=O)Nc2ccc(Cl)cc2)cc1	307	34*	10	3
COc1ccc(NC(=O)c2cccc(OC(F)F)c2)cc1Cl	i	31*	1	8
CCCCCc1ccc(-c2cn(CCc3c[nH]c4ccccc34)nn2)cc1	160	19*	5	-4
CN(C)CCC(c1ccc(Cl)cc1)c1ccccn1 (stereo unspecified)	423	16*!	-9	-6
Cc1ccc2c(c1)C(=O)C(=O)N2CC(=O)Nc1ccc(N2CCOCC2)cc1	334	1	6	5

Bioassay records as filed in PubChem BioAssay.
